Test [1] deals with T1, Adenosine receptor A1 (Bos taurus, UniProt P28190).
T1 sequence (P28190 whole entry): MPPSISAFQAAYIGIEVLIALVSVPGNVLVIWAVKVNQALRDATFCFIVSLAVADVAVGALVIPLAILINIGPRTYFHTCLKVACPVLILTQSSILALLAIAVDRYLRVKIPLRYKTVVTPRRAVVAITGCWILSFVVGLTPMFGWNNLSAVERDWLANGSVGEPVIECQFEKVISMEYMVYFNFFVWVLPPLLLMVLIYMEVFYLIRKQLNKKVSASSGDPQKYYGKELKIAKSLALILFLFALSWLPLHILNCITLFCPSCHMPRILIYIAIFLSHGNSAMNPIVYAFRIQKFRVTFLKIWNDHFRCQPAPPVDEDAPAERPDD
Briefly: Displacement of [3H]DPCPX from adenosine A1 receptor in bovine cerebral cortical membranes. Format: cell membranes. An outline of the steps: (§1)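 [3H]DPCPX was displaced from A1 sites in bovine cortical membranes. Compounds were taken up in DMSO and diluted in assay buffer, with DMSO at 2% or less final. Ki used at least six concentrations across 3 orders of magnitude and was the mean ± SEM of three independent assays in triplicate.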
A general note: In a radioligand displacement assay an active substance lowers the binding of a labelled ligand.

The target of test [2] is Adenosine receptor A1 (Bos taurus) (UniProt P28190). Description: Displacement of [3H]DPCPX from bovine adenosine A1 receptor in bovine cortical membranes.
Test [3] has as its system Adenosine receptor A2a (Bos taurus). Briefly: Displacement of [3HCGS21680 from adenosine A2A receptor in bovine striatal membranes at 10 uM.
For test [4], the target named is T2, Adenosine receptor A3 (Homo sapiens) (UniProt P0DMS8).
T2 sequence (whole entry): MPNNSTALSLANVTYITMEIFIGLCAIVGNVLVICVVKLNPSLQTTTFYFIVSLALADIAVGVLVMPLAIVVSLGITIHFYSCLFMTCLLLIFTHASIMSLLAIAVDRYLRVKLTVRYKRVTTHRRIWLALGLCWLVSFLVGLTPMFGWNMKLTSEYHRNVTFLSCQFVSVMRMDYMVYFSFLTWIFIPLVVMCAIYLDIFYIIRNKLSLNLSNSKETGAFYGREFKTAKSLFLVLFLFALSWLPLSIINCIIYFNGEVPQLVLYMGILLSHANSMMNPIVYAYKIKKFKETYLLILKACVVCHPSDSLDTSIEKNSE
Description: Displacement of [125I]AB-MECA from human adenosine A3 receptor expressed in CHO cells at 10 uM.

Test [5] deals with Adenosine receptor A2a (Bos taurus). Description: Displacement of [3H]CGS-21680 from adenosine A2A receptor in bovine striatal membranes.
In test [6] the target is T3, Adenosine receptor A1 (Homo sapiens, UniProt P30542).
T3 sequence (P30542 whole entry): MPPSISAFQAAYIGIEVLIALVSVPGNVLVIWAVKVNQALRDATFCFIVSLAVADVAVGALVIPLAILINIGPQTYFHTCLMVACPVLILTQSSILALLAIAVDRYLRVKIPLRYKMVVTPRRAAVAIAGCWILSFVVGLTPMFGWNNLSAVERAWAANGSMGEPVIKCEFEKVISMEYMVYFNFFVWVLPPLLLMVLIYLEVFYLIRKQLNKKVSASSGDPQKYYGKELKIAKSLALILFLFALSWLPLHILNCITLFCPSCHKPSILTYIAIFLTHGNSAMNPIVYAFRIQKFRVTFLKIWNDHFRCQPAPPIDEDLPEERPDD
Description: Displacement of [3H]DPCPX from human adenosine A1 receptor expressed in CHO cells. The test is classed as cell-based. The procedure, abridged:
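Binding used CHO cells transfected with human A1 receptor, with displacement of specific [3H]DPCPX binding. Ligands were in DMSO diluted into buffer, with no more than 2% DMSO final, over at least six concentrations spanning 3 orders of magnitude. Ki values were means ± SEM of three separate assays, each performed in triplicate.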

Test [7] addresses T1, Adenosine receptor A1. Description: Displacement of [3H]DPCPX from adenosine A1 receptor in bovine cerebral cortical membranes in absence of GTP. Format: cell membranes. An outline of the steps:
(§2)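 [3H]DPCPX competition binding on bovine cortical membranes, run side by side without and with 1 mM GTP. Compounds dissolved in DMSO and diluted in assay buffer, final DMSO at most 2%. At least six concentrations spanning 3 orders of magnitude were used. Ki given as mean ± SEM of three experiments.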

The target in test [8] is T1, Adenosine receptor A1. Description: Displacement of [3H]DPCPX from adenosine A1 receptor in bovine cerebral cortical membranes in presence of GTP. Format: cell membranes. The procedure, abridged:
as §2

The target of test [9] is T4, Adenosine receptor A1 (Bos taurus) (UniProt P28190).
T4 sequence (whole entry): T1 sequence (P28190 whole entry)
Briefly: Displacement of [3H]DPCPX from adenosine A1 receptor in bovine cerebral cortical membranes at 10 uM. The test is classed as cell membranes. An outline of the steps:
as §1

The source of these data is ChEMBL document CHEMBL1139469, “Synthesis and 3D QSAR of new pyrazolo[3,4-b]pyridines: potent and selective inhibitors of A1 adenosine receptors” (J Med Chem, 2005).

The Ki is a dissociation constant, usually derived from enzyme kinetics or from competition with a known ligand. One may read the inhibition as the share of the control response that was lost under treatment. Consider `CCCNc1c(C(=O)OC(C)C)cnc2c1cnn2CC(Cl)c1ccccc1` (stereo unspecified), for which the Ki at Adenosine receptor A1 [1] was 24 nM; in test [2], 20 nM. Also, the figures for the inhibition in test [3] and in test [4] were 11% and 0%, respectively.
Regarding `CCCNc1c(C(=O)OCCC)cnc2c1cnn2CC(Cl)c1ccccc1` (stereo unspecified), the Ki at Adenosine receptor A1 [1] was 145 nM; in [5], 1390 nM; in test [2], 158 nM.
In the case of `COc1ccc(CCNc2c(C(=O)OC(C)C)cnc3c2cnn3CC(Cl)c2ccccc2)cc1` (stereo unspecified), the Ki at Adenosine receptor A1 [1] was 7 nM; on Adenosine receptor A1 [6], 17 nM; at Adenosine receptor A1 [7], 7.2 nM; on Adenosine receptor A1 [8], 7.7 nM; in test [2] it was 7.94 nM. Besides, in [4], the inhibition turned out to be 52%.
Regarding `COC(=O)c1cnc2c(cnn2CC(Cl)c2ccccc2)c1N1CCOCC1` (stereo unspecified), the inhibition in [9] came out at 51%; in test [3] it was 0%. In [2], this compound gave a Ki of 10000 nM.
`CCOC(=O)c1cnc2c(cnn2CC(Cl)c2ccccc2)c1NCCc1ccc(C)cc1` (stereo unspecified): the Ki was 22 nM on Adenosine receptor A1 [1] and 20 nM in test [2]. Also, the inhibition in [4] was 38%.
Take `CCOC(=O)c1cnc2c(cnn2CC(Cl)c2ccccc2)c1NCCc1ccc(OC)cc1` (stereo unspecified): the Ki was 10 nM on Adenosine receptor A1 [1], 25 nM on Adenosine receptor A1 [6] and 10 nM in [2]. The compound further yielded an inhibition in test [4] of 49%.
Regarding `COC(=O)c1cnc2c(cnn2CC(Cl)c2ccccc2)c1NCCc1ccccc1` (stereo unspecified), the values for the Ki (at Adenosine receptor A1 [1]; in test [5]; in test [2]) were 88 nM, 1230 nM and 79.4 nM, respectively. The compound also came in with an inhibition in test [4] of 0%.
On to `CCOC(=O)c1cnc2c(cnn2CC(Cl)c2ccccc2)c1NCCc1ccc(F)cc1` (stereo unspecified), for which the inhibition constant Ki at Adenosine receptor A1 [1] was 12 nM; on Adenosine receptor A1 [6], 16 nM; in test [2], 12.6 nM. Moreover, the inhibition in [3] was 30%; in test [4], 37%.
As to `CCCCOC(=O)c1cnc2c(cnn2CC(Cl)c2ccccc2)c1N1CCOCC1` (stereo unspecified), the values for the inhibition in test [9] and in [3] were 63% and 16%, respectively. This compound had a Ki in [2] of 10000 nM.
As for `CCCNc1c(C(=O)OC)cnc2c1cnn2CC(Cl)c1ccccc1` (stereo unspecified), the results for the Ki (at Adenosine receptor A1 [1]; in [5]; in test [2]) were 170 nM, 7670 nM and 158 nM, respectively.
For the compound `COC(=O)c1cnc2c(cnn2CC(Cl)c2ccccc2)c1NCCc1ccc(OC)cc1` (stereo unspecified), the Ki was 6 nM at Adenosine receptor A1 [1]; 94 nM on Adenosine receptor A1 [6]; 6.3 nM on Adenosine receptor A1 [7]; 7.3 nM on Adenosine receptor A1 [8]; 6.31 nM in [2]. The compound also registered an inhibition in test [4] of 41%.
As to `COC(=O)c1cnc2c(cnn2CC(Cl)c2ccccc2)c1NCCc1ccc(C)cc1` (stereo unspecified), the Ki at Adenosine receptor A1 [1] is 15 nM; on Adenosine receptor A1 [6] it was 148 nM; in test [2], 15.8 nM. In addition, the inhibition came to 26% in test [3] and 40% in [4].
In the case of `CCCCOC(=O)c1cnc2c(cnn2CC(Cl)c2ccccc2)c1NC1CC1` (stereo unspecified), the values for the Ki (at Adenosine receptor A1 [1]; in test [2]) were 895 nM and 1000 nM, respectively. For the same compound, the inhibition in test [3] is 11%; in test [4], 0%.
In test [4], `CCCOC(=O)c1cnc2c(cnn2CC(Cl)c2ccccc2)c1NC1CC1` (stereo unspecified) came in with an inhibition of 2%.
As to `CCOC(=O)c1cnc2c(cnn2CC(Cl)c2ccccc2)c1NCCc1ccc(Cl)cc1` (stereo unspecified), the Ki on Adenosine receptor A1 [1] is 19 nM; on Adenosine receptor A1 [6], 153 nM; in test [2] it was 20 nM. Also, the results for the inhibition in test [3] and in [4] were 63% and 46%, respectively.
As to `CC(C)OC(=O)c1cnc2c(cnn2CC(Cl)c2ccccc2)c1NCCc1ccccc1` (stereo unspecified), the results for the Ki (at Adenosine receptor A1 [1]; in test [5]; in test [2]) were 31 nM, 1520 nM and 31.6 nM, respectively. The same compound yielded an inhibition in [4] of 0%.
Turning to `CCCCOC(=O)c1cnc2c(cnn2CC(Cl)c2ccccc2)c1N1CCCC1` (stereo unspecified), the Ki at Adenosine receptor A1 [1] was 1890 nM; in test [2], 2000 nM. The same compound showed an inhibition in test [3] of 45%.
`CC(C)OC(=O)c1cnc2c(cnn2CC(Cl)c2ccccc2)c1NC1CC1` (stereo unspecified): the figures for the Ki (on Adenosine receptor A1 [1]; in test [2]) were 36 nM and 31.6 nM, respectively. This compound returned an inhibition in [4] of 0%.
As for `CC(C)OC(=O)c1cnc2c(cnn2CC(Cl)c2ccccc2)c1NCCc1ccc(Cl)cc1` (stereo unspecified), the Ki on Adenosine receptor A1 [1] was 41 nM; in [2] it was 39.8 nM. The same compound yielded an inhibition in [3] of 27%.
As to `CCCCOC(=O)c1cnc2c(cnn2CC(Cl)c2ccccc2)c1NCCC` (stereo unspecified), the Ki at Adenosine receptor A1 [1] was 959 nM; in test [2], 1000 nM. In addition, in test [3], the inhibition stood at 20%.
Take `CCOC(=O)c1cnc2c(cnn2CC(Cl)c2ccccc2)c1NCCc1ccccc1F` (stereo unspecified): the Ki at Adenosine receptor A1 [1] is 16 nM; at Adenosine receptor A1 [6], 29 nM; in test [2], 15.8 nM. Besides, the inhibition in [4] came to 53%.
For `CCC(C)OC(=O)c1cnc2c(cnn2CC(Cl)c2ccccc2)c1NCCc1ccccc1` (stereo unspecified), the Ki was 62 nM at Adenosine receptor A1 [1] and 63.1 nM in test [2]. In [3], this compound returned an inhibition of 46%.
The matching figures for `CC(C)OC(=O)c1cnc2c(cnn2CC(Cl)c2ccccc2)c1N1CCCC1` (stereo unspecified): 1080 nM, 1000 nM and 30%.
The matching figures for `CCC(C)OC(=O)c1cnc2c(cnn2CC(Cl)c2ccccc2)c1NC1CC1` (stereo unspecified): 197 nM, 200 nM and 33%.
In the case of `CCCCOC(=O)c1cnc2c(cnn2CC(Cl)c2ccccc2)c1NCc1ccccc1` (stereo unspecified), the values for the inhibition in [9] and in [3] were 27% and 5%, respectively. This compound had a Ki in test [2] of 10000 nM.
